Measurements taken from ChEMBL document CHEMBL1128515, “Cardioselective anti-ischemic ATP-sensitive potassium channel openers. 3. Structure-activity studies on benzopyranyl cyanoguanidines: modification of the cyanoguanidine portion” (J Med Chem, 1995).

Columns and labels:
Assay type in all cases: functional
Rattus norvegicus [1] = organism: Rattus norvegicus; assay: Tested for the vasorelaxant potency in methoxamine contracted rat aorta
Method in brief: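 Rat aortic tissue contracted with methoxamine. The IC50 is the concentration producing relaxation.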

Rattus norvegicus [2] = organism: Rattus norvegicus; assay: Concentration necessary for increase in time to contracture by 25% in the globally ischemic rat hearts
Method in brief: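 Isolated rat hearts, perfused and then made globally ischemic. The EC25 is the concentration giving a 25% increase in time to onset of contracture. Time to contracture is the time during total global ischemia for end-diastolic pressure to rise 5 mmHg above baseline.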

Rattus norvegicus [3] = organism: Rattus norvegicus; assay: Ratio of the concentration increasing time to contracture by 25% (EC25) in rat heart and concentration showing vasorelaxant potency (IC50) in rat aorta.
Method in brief: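 Cardiac selectivity index: the ratio of vasorelaxant potency (IC50 for relaxing methoxamine-contracted rat aorta) to anti-ischemic potency (EC25 for increasing time to contracture in globally ischemic isolated perfused rat hearts).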

Rattus norvegicus [4] = organism: Rattus norvegicus; assay: Concentration necessary for increase in time to contracture at a concentration of 10 uM in ischemic rat hearts

SMILES | IC50 (Rattus norvegicus [1]) | EC25 (Rattus norvegicus [2]) | Ratio (Rattus norvegicus [3]) | Increase (Rattus norvegicus [2]) | Activity (Rattus norvegicus [4])
Cc1ccc(N/C(=N/[C@@H]2c3cc(C#N)ccc3OC(C)(C)[C@H]2O)NC#N)cc1 | 2.7 µM | 1.6 µM | 0.6 | – | –
Cc1cccc(N/C(=N/[C@@H]2c3cc(C#N)ccc3OC(C)(C)[C@H]2O)NC#N)c1 | – | 2.7 µM | – | – | –
COC(=O)c1cccc(N/C(=N/[C@@H]2c3cc(C#N)ccc3OC(C)(C)[C@H]2O)NC#N)c1 | 4.1 µM | – | – | – | –
CC1(C)Oc2ccc(C#N)cc2[C@@H](/N=C(\NC#N)Nc2cccc(C(F)(F)F)c2)[C@@H]1O | 1.6 µM | 5.3 µM | 3.3 | – | –
CC(=O)c1ccc(N/C(=N/[C@@H]2c3cc(C#N)ccc3OC(C)(C)[C@H]2O)NC#N)cc1 | 21 µM | 52 µM | 2.5 | – | –
CC1(C)Oc2ccc(C#N)cc2[C@@H](n2c(O)nc3ccccc32)[C@@H]1O | – | 11.7 µM | – | – | –
CC(=O)c1cccc(N/C(=N/[C@@H]2c3cc(C#N)ccc3OC(C)(C)[C@H]2O)NC#N)c1 | 8.4 µM | – | – | – | –
COc1ccc(N/C(=N/[C@@H]2c3cc(C#N)ccc3OC(C)(C)[C@H]2O)NC#N)cc1 | 32.5 µM | 5.3 µM | 0.16 | – | –
CC1(C)Oc2ccc(C#N)cc2[C@@H](/N=C(\NC#N)Nc2ccc(C(=O)O)cc2)[C@@H]1O | > 100 µM | – | – | – | –
CC1(C)Oc2ccc(C#N)cc2[C@@H](NC(=O)NCc2ccccc2)[C@@H]1O | 5.6 µM | >30 µM | – | – | –
COC(=O)c1ccc(N/C(=N/[C@@H]2c3cc(C#N)ccc3OC(C)(C)[C@H]2O)NC#N)cc1 | 18.4 µM | – | – | – | –
CC1(C)Oc2ccc(C#N)cc2[C@@H](/N=C(\NC#N)Oc2ccccc2)[C@@H]1O | > 100 µM | 68.8 µM | – | – | –
CC1(C)Oc2ccc(C#N)cc2[C@@H](/N=C(\NC#N)NCc2ccccc2)[C@@H]1O | 2.4 µM | >30 µM | – | – | –
CC1(C)Oc2ccc(C#N)cc2[C@@H](/N=C(\NC#N)Nc2ccc3c(c2)CCC3)[C@@H]1O | 41.3 µM | 3.5 µM | 0.08 | – | –
CC1(C)Oc2ccc(C#N)cc2[C@@H](NC(=O)Nc2cccnc2)[C@@H]1O | 0.5 µM | 4.2 µM | 8.4 | – | –
Cc1ccc(N/C(=N/[C@@H]2c3cc(C#N)ccc3OC(C)(C)[C@H]2O)NC#N)cc1C | 5.1 µM | 2.5 µM | 0.49 | – | –
CC1(C)Oc2ccc(C#N)cc2[C@@H](/N=C(\NC#N)Nc2ccc(Cl)c(F)c2)[C@@H]1O | 1.66 µM | – | – | – | –
CC1(C)Oc2ccc(C#N)cc2[C@@H](/N=C(\NC#N)Nc2ccc(Cl)c(Cl)c2)[C@@H]1O | 4.6 µM | 12.9 µM | 2.8 | – | –
CC1(C)Oc2ccc(C#N)cc2[C@@H](NC(=O)Nc2ccncc2)[C@@H]1O | 8.5 µM | – | – | 1% | –
CCC(C)(C)/N=C(\NC#N)N[C@@H]1c2cc(C#N)ccc2OC(C)(C)[C@H]1O | – | – | 0.7 | – | –
CC1(C)Oc2ccc(C#N)cc2[C@@H](/N=C(\NC#N)Nc2ccc(C(F)(F)F)cc2)[C@@H]1O | – | – | 1.4 | – | –

SMILES | IC50 (Rattus norvegicus [1]) | EC25 (Rattus norvegicus [2]) | Ratio (Rattus norvegicus [3]) | Increase (Rattus norvegicus [2]) | Activity (Rattus norvegicus [4])
CC1(C)Oc2ccc(C#N)cc2[C@@H](NC(=O)Cc2ccccc2)[C@@H]1O | 1.8 µM | 22.2 µM | 12.3 | – | –
CSc1ccc(N/C(=N/[C@@H]2c3cc(C#N)ccc3OC(C)(C)[C@H]2O)NC#N)cc1 | 6.3 µM | – | – | – | –
CC1(C)Oc2ccc(C#N)cc2[C@@H](NC(=O)Nc2ccccn2)[C@@H]1O | 0.44 µM | 2.6 µM | 5.9 | – | –
CC1(C)Oc2ccc(C#N)cc2[C@@H](/N=C(\NC#N)Nc2cccc(C(=O)O)c2)[C@@H]1O | > 100 µM | – | – | – | –
CC1(C)Oc2ccc(C#N)cc2[C@@H](/N=C(\NC#N)Nc2cccc(Cl)c2)[C@@H]1O | 0.6 µM | 1.4 µM | 2.3 | – | –
CC1(C)Oc2ccc(C#N)cc2[C@@H](/N=C(\NC#N)Nc2ccc([N+](=O)[O-])cc2)[C@@H]1O | 0.3 µM | 6.2 µM | 20.6 | – | –
CC1(C)Oc2ccc(C#N)cc2[C@@H](/N=C(\NC#N)Nc2cccc([N+](=O)[O-])c2)[C@@H]1O | 0.67 µM | 5 µM | 7.5 | – | –
CC1(C)Oc2ccc(C#N)cc2[C@@H](NC(=O)c2ccccc2)[C@@H]1O | 0.03 µM | 11.8 µM | 393 | – | –
COC(=O)c1cn([C@@H]2c3cc(C#N)ccc3OC(C)(C)[C@H]2O)c2ccccc12 | – | 3.2 µM | – | – | –
CC1(C)Oc2ccc(C#N)cc2[C@@H](N2CCN(c3ccccc3)C2=O)[C@@H]1O | 23.7 µM | 10 µM | 0.42 | – | –
CC1(C)Oc2ccc(C#N)cc2[C@@H](/N=C(\NC#N)Sc2ccccc2)[C@@H]1O | 4.9 µM | >30 µM | – | – | –
CSc1cccc(N/C(=N/[C@@H]2c3cc(C#N)ccc3OC(C)(C)[C@H]2O)NC#N)c1 | 1.4 µM | 8.2 µM | 5.6 | – | –
COC(=O)c1cc2ccccc2n1[C@@H]1c2cc(C#N)ccc2OC(C)(C)[C@H]1O | – | 8.1 µM | – | – | –
C/N=C(\NC#N)N[C@@H]1c2cc(C#N)ccc2OC(C)(C)[C@H]1O | – | 13.3 µM | 66.5 | – | –
CC1(C)Oc2ccc(C#N)cc2[C@@H](n2cc(C#N)c3ccccc32)[C@@H]1O | 2.2 µM | 25.5 µM | 11.5 | – | –
CC1(C)Oc2ccc(C#N)cc2[C@@H](/N=C(\NC#N)NNc2ccccc2)[C@@H]1O | 3.5 µM | – | – | – | 4%
CC1(C)Oc2ccc(C#N)cc2[C@@H](/N=C(\NC#N)Nc2ccc(Cl)cc2)[C@@H]1O | – | – | 1.4 | – | –
CC1(C)Oc2ccc(C#N)cc2[C@@H](/N=C(\NC#N)Nc2ccccc2)[C@@H]1O (stereo in doubt; 3) | – | 11 µM | 7.9 | – | –
CC1(C)Oc2ccc(C#N)cc2[C@@H](/N=C(\NC#N)Nc2ccccc2)[C@@H]1O (stereo in doubt; 22) | – | 6.1 µM | 4.7 | – | –
CC1(C)Oc2ccc(C#N)cc2[C@@H](N2CCCC2=O)[C@@H]1O [CROMAKALIM] | – | – | 278.1 | – | –
